Series [1] in a line: Positive inotropic activity in cat heart papillary muscle assessed as increase in contractile force at 1 ug/mL measured for 5 to 30 mins. The format is functional, Felis catus, Muscle tissue. The method in brief: (§1)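 Right-ventricular cat papillary muscles in Krebs–Henseleit solution at 37 °C, paced at 1/s (4–10 ms, 6–10 V square waves). Equilibrated about 90 min; compound added once force had fallen to 25–30% of original (1.5–2 h). Force recorded 5, 10, 20 and 30 min after addition, then ouabain 0.5 μg/mL added. Increase over 20% scored positive. Actives retested on three further preparations at ≥3 concentrations.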

The nature of series [2]: Inhibition of calf heart Na+-K+ dependent ATPase preincubated for 30 mins measured after 10 to 20 mins. As to conditions: read-out: I50. The arrangement: species or system Bos taurus. Summed up:
(§2)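 Partially purified membrane ATPase from calf heart or guinea pig renal cortex. Inhibitor plus enzyme were preincubated 30 min at 10× final concentrations, then added to the otherwise complete assay system. Incubated at 37 °C under air, with aliquots taken at 10 and 20 min. Liberated phosphate measured by the Lowry–Lopez method. I50 came from log inhibitor vs percent inhibition lines, at least three points.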

The nature of series [3]: (§3) Inhibition of calf heart Na+-K+ dependent ATPase after 10 to 20 mins. The arrangement: species or system Bos taurus. Conditions: read-out: I50. The method in brief:
(§4)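 Partially purified membrane ATPase from calf heart or guinea pig renal cortex. Reaction started by final addition of enzyme. Incubated at 37 °C under air, with aliquots taken at 10 and 20 min. Liberated phosphate measured by the Lowry–Lopez method. I50 came from log inhibitor vs percent inhibition lines, at least three points. This was done only where acute inhibition was >50% at 1 × 10⁻³ M.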

Series [4] in a line: Positive inotropic activity in cat heart papillary muscle assessed as increase in contractile force at 0.5 ug/mL measured for 5 to 30 mins. The format is functional, Felis catus, Muscle tissue. The method in brief:
as §1

Series [5] is described as follows: Positive inotropic activity in cat heart papillary muscle assessed as increase in contractile force at 2 ug/mL measured for 5 to 30 mins. The format is functional, Felis catus, Muscle tissue. The method in brief:
as §1

Series [6] can be described thus: (§5) Inhibition of guinea pig kidney Na+-K+ dependent ATPase after 10 to 20 mins. The arrangement: species or system Cavia porcellus. Conditions: read-out: I50. The method in brief: as §4
The subject of series [7] is Canis familiaris. The experiment in a line: Positive inotropic activity in Beagle dog assessed as increase in left ventricular contractile force at 50 mg/kg, iv. More on the design: dose 50 mg/kg. The format is functional, organism-based. As to conditions: Canis lupus familiaris, Heart left ventricle.
Series [8] can be described thus: Positive inotropic activity in cat heart papillary muscle assessed as increase in contractile force at 0.63 ug/mL measured for 5 to 30 mins. Format: functional, Felis catus, Muscle tissue. The method in brief: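 Right-ventricular papillary muscles from cat hearts in a 100-mL bath of Krebs–Henseleit solution at 37 °C, driven electrically with square waves of 4–10 ms, 6–10 V, 1/s. Equilibrated about 90 min until force fell to 25–30% of initial. Compound added, contractile force read at 5, 10, 20 and 30 min, then ouabain 0.5 μg/mL as a responsiveness check. Positive inotropy means a rise above 20%.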

The species entered for series [9] is Felis catus. In words: Positive inotropic activity in cat heart papillary muscle assessed as increase in contractile force at 10 ug/mL measured for 5 to 30 mins in presence of beta-adrenergic inhibitor sotalol. The format is functional, tissue-based. Summed up: (§6)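 Cat right-ventricular papillary muscle in Krebs–Henseleit at 37 °C, electrically driven at 1/s. Force recorded 5–30 min after compound, in the presence of the β-blocker sotalol at 10 μg/mL. Scored as mg increase in contractile force.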

The species named for series [10] is Cavia porcellus. Described as §5. Summed up: as §4
Series [11] can be described thus: Positive inotropic activity in cat heart papillary muscle assessed as concentration required to increase contractile force by 500 mg measured for 5 to 30 mins. The format is functional, Felis catus, Muscle tissue. The method in brief:
(§7)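 Right-ventricular cat papillary muscles in Krebs–Henseleit at 37 °C, field-stimulated at 1/s (4–10 ms, 6–10 V). Muscles equilibrated about 90 min, until force fell to 25–30% of original. Compound added and force recorded at 5, 10, 20 and 30 min, followed by ouabain 0.5 μg/mL. Positives were retested on three more preparations at ≥3 concentrations. Scored as mg increase in contractile force.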

The nature of series [12]: Positive inotropic activity in cat heart papillary muscle assessed as increase in contractile force at 10 ug/mL measured for 5 to 30 mins. Format: functional, Felis catus, Muscle tissue. Summed up:
as §7

The nature of series [13]: Positive inotropic activity in cat heart papillary muscle assessed as increase in contractile force at 2.5 ug/mL measured for 5 to 30 mins. Format: functional, Felis catus, Muscle tissue. The method in brief:
as §7

Series [14] has as its system Canis familiaris. The experiment in a line: Toxicity in Beagle dog assessed as increase in heart rate at 1.25 to 5 mg/kg, iv measured within 2 mins. The format is organism-based, Canis lupus familiaris. More on the design: dose 1.25-5 mg/kg, route intravenous. As to conditions: in vivo.
A short description of series [15]: Dissociation constant, pKa of the compound. Format: physicochemical. Summed up: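 pKa determined in water or in 30% EtOH–70% H2O, depending on compound.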
Series [16] in a line: Positive inotropic activity in cat heart papillary muscle assessed as increase in contractile force at 1.7 ug/mL measured for 10 mins (reference value: 855 mg). The format is functional, Felis catus, Muscle tissue. Summed up:
(§8)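 Electrically paced (1/s) right-ventricular cat papillary muscles in Krebs–Henseleit solution at 37 °C. Compound added after force declined to 25–30% of original following about 90 min equilibration. Contractile force followed over time to peak and to end of action. Values are the average of four experiments.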

A short description of series [17]: Positive inotropic activity in cat heart papillary muscle assessed as increase in contractile force at 0.156 ug/mL measured for 5 to 30 mins. Format: functional, Felis catus, Muscle tissue. The method in brief: as §1
In series [18] the test system is Canis familiaris. In words: Toxicity in Beagle dog assessed as effect on mean arterial pressure at 1.25 mg/kg, iv. The format is organism-based, Canis lupus familiaris, Artery. More on the design: dose 1.25 mg/kg, route intravenous. Conditions: in vivo.
Series [19] has as its system Canis familiaris. In words: Positive inotropic activity in Beagle dog assessed as increase in left ventricular pressure at 1.25 mg/kg, iv. Format: functional, organism-based. The arrangement: dose 1.25 mg/kg. Conditions: Canis lupus familiaris, Heart left ventricle.
For series [20], the species on record is Felis catus. In words: Positive inotropic activity in cat heart papillary muscle assessed as increase in contractile force at 1.7 ug/mL measured up to 45 mins. Format: functional, tissue-based. As to conditions: Muscle tissue. The method in brief:
as §8

Series [21] deals with Canis familiaris. In words: Positive inotropic activity in Beagle dog assessed as increase in left ventricular contractile force at 1.25 mg/kg, iv measured within 5 mins (reference value: 76 g). The format is functional, Canis lupus familiaris, Heart left ventricle.
The test system of series [22] is Canis familiaris. In words: Positive inotropic activity in Beagle dog assessed as increase in left ventricular dp/dt maximum at 1.25 mg/kg, iv. The format is functional, organism-based. The arrangement: dose 1.25 mg/kg. Conditions: Canis lupus familiaris, Heart left ventricle.
In series [23] the test system is Canis familiaris. The experiment in a line: Toxicity in Beagle dog assessed as reduction in mean arterial pressure at 5 mg/kg, iv. The format is organism-based, Canis lupus familiaris, Artery. More on the design: dose 5 mg/kg, route intravenous. As to conditions: in vivo.
Series [24] is filed under the species Felis catus. In words: Positive inotropic activity in cat heart papillary muscle assessed as increase in contractile force up to 10 ug/mL measured for 5 to 30 mins in presence of beta-adrenergic inhibitor sotalol. Format: functional, tissue-based. The method in brief:
as §6

The subject of series [25] is Canis familiaris. The experiment in a line: Positive inotropic activity in Beagle dog assessed as increase in left ventricular contractile force at 5 mg/kg, iv. The arrangement: dose 5 mg/kg. Format: functional, organism-based. Conditions: Canis lupus familiaris, Heart left ventricle.
Series [26] is filed under the species Felis catus. In words: Positive inotropic activity in heart papillary muscle isolated from reserpine-treated cat assessed as increase in contractile force at 10 ug/mL measured for 5 to 30 mins. Format: functional, tissue-based. As to conditions: Muscle tissue. Summed up:
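Cats pretreated with reserpine 0.5 mg/kg ip before papillary muscle isolation. Right-ventricular muscles kept in Krebs–Henseleit at 37 °C, stimulated at 1/s, and force recorded at 5–30 min after compound addition.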

The test system of series [27] is Canis familiaris. In words: Positive inotropic activity in Beagle dog assessed as increase in left ventricular contractile force at 1.25 mg/kg, iv measured after 1 hr. Format: functional, organism-based. More on the design: dose 1.25 mg/kg. Conditions: Canis lupus familiaris, Heart left ventricle.
Series [28] can be described thus: Positive inotropic activity in cat heart papillary muscle assessed as increase in contractile force at 0.8 ug/mL measured for 5 mins (reference value: 1080 mg). Format: functional, Felis catus, Muscle tissue.
The species entered for series [29] is Bos taurus. Described as §3. Summed up: as §4
The nature of series [30]: Inhibition of guinea pig kidney Na+-K+ dependent ATPase preincubated for 30 mins measured after 10 to 20 mins. More on the design: species or system Cavia porcellus. Conditions: read-out: I50. Summed up: as §2

The structures appear in SMILES notation. The source made the active and inactive calls. The rule behind the calls is not given here. Some results are limits rather than exact numbers.

In the case of `C[C@@H]1O[C@@H](O[C@H]2C[C@@H](O)[C@]3(CO)[C@H]4[C@H](O)C[C@]5(C)[C@@H](C6=CC(=O)OC6)CC[C@]5(O)[C@@H]4CC[C@]3(O)C2)[C@H](O)[C@H](O)[C@H]1O` [OUABAIN], the Activity is on record as over 600 mg in series [1], 201 mg in series [4] and over 600 mg in series [5]. Further, the IC50 in series [2] turned out to be 0.2 µM; in series [3] it was 0.5 µM; in series [6] it was 0.5 µM. Further, the outcome in [7] was Active.
As to `CNC(=N)C(Cl)(Cl)Cl.Cl`, the IC50 in [3] was determined as 1000 µM. Further, the Activity in series [8] is 201 mg; in [11] it was 0.98 µg/mL; in series [12] it was over 600 mg; in series [13], over 600 mg. Besides, the outcome in series [9] was inactive. In addition, the I50 result in series [10] is “inactive”.
`N=C(NCc1c[nH]c2ccccc12)C(Cl)(Cl)Cl`: the IC50 in [2] was found to be 20 µM; in [3], 45 µM. Besides, the Activity entry in series [14] was “Toxic”; in series [16] it was 1375 mg; in [17] it was 201 mg; in [18], “Non-toxic”; in series [21] it was 125 g; in [23], “Toxic”. The Activity in series [11] is 1.27 µg/mL; in series [12] it was over 600 mg; in [13] it was 201 mg. In [15], this compound displayed a pKa of 6. The result in series [19], in series [20], in series [22], in series [24], in series [25] and in [26] was Active. The result in [27] was Active.
As to `CC(CCc1ccc(O)cc1)NCCc1ccc(O)c(O)c1` (configuration not stated) [DOBUTAMINE], the Activity in [28] is 1640 mg.
Take `N=C(NCc1ccccc1CO)C(Cl)(Cl)Cl`: the I50 result in [29] and in [10] was “inactive” each time. Besides, the result in [24] was Active. The Activity in series [12] is listed as 201 mg.
Take `N=C(NCCc1c[nH]c2ccccc12)C(Cl)(Cl)Cl`: the Activity in series [17] is 201 mg; in series [11], 2.33 µg/mL; in series [12], over 600 mg; in series [13], 201 mg. In addition, the IC50 in series [3] worked out at 33 µM; in series [30], 4 µM; in series [6], 150 µM. For the same compound, the result in series [24] was Active.
Consider `COc1ccc(CNC(=N)C(Cl)(Cl)Cl)cc1.Cl`, for which the IC50 in [2] came to 5 µM; in [3], 20 µM; in series [30], 100 µM; in [6], 800 µM. The same compound registered a pKa in [15] of 6. For the same compound, the Activity in series [8] is under 200 mg; in series [11], 4.99 µg/mL; in series [12] it was over 600 mg; in series [13], 201 mg. For the same compound, the outcome in [24] and in series [26] was Active.

What is called pKa is the negative logarithm of the acid dissociation constant. A low value points to a group that gives up its proton readily.

(Values after ChEMBL document CHEMBL3244020, “Trichloroacetamidines, a new class of positive inotropic agents” (J Med Chem, 1978).)
